# ChEMBL document CHEMBL4321819, “Simple Structural Modifications Converting a Bona fide MDM2 PROTAC Degrader into a Molecular Glue Molecule: A Cautionary Tale in the Design of PROTAC Degraders” (J Med Chem, 2019)
# Activity calls are given as the source filed them. The calls are words filed in the database; no cut-off is given here.
# Experiments:
# MOLM-13 = assay: Antiproliferative activity against human MOLM13 cells expressing wild type p53 assessed as cell growth inhibition after 4 days by WST-8 assay; assay type: functional, cell-based; details: MOLM-13, 96 h
# Procedure, shortened: (§1)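 Leukemia cells seeded at 10000–20000 cells/well, breast cancer lines at 5000–10000 cells/well. Serially diluted compound added, then 4 days at 37 °C, 5% CO2. Growth read with WST-8 reagent after at least 1 h, absorbance at 450 nm. RS4;11, MOLM-13 and breast lines were grown in RPMI 1640; MV-4-11 and HL-60 in IMDM; all with 10% FBS. Mean ± SE, at least three independent experiments.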
# HL-60 = assay: Antiproliferative activity against human HL60 cells with lack of p53 assessed as cell growth inhibition after 4 days by WST-8 assay; assay type: functional, cell-based; details: HL-60, 96 h; procedure, shortened: as §1
# [1] = target: T1, E3 ubiquitin-protein ligase Mdm2 (Homo sapiens, UniProt Q00987); assay: Induction of MDM2 degradation in human RS4:11 cells assessed as upregulation of p53 at 1 to 30 nM after 2 hrs by Western blot analysis; assay type: cell-based
# T1 sequence (Q00987 whole entry, looked up): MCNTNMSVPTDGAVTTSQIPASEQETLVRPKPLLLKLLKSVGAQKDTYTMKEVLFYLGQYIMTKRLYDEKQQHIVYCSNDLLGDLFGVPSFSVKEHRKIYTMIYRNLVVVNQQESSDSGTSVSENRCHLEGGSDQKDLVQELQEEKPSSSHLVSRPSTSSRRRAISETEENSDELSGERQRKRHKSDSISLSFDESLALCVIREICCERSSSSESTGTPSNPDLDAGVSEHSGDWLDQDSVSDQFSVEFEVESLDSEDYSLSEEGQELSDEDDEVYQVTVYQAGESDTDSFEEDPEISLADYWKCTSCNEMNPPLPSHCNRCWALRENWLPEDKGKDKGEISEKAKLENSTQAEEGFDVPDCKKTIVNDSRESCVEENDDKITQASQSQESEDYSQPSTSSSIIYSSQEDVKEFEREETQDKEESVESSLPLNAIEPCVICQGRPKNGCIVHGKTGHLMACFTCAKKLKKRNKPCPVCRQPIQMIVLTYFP
# Procedure, shortened: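 Western blots of MDM2 and p53 protein were run on RS4;11 cells (wild-type p53) in RPMI 1640 with 10% FBS. 2×10^6 cells/well were treated at the indicated concentrations for 1 h or 2 h. Lysis was in ice-cold buffer with protease inhibitor, followed by probing with specific antibodies.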
# [2] = target: T1, E3 ubiquitin-protein ligase Mdm2; assay: Induction of MDM2 degradation in human RS4:11/IRMI-2 cells harboring p53 hotspot mutation Y236H/R249G assessed as downregulation of MDM2 at 1 to 30 nM after 2 hrs by Western blot analysis; assay type: cell-based
# Procedure, shortened: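 RS4;11/IRMI-2 cells are an MDM2 inhibitor-resistant line derived from RS4;11, with p53 mutations confirmed by sequencing. 2×10^6 cells/well were treated 2 h at the indicated concentrations. MDM2 protein was probed by Western blot after lysis in ice-cold buffer with protease inhibitor.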
# MDA-MB-231 [3] = assay: Antiproliferative activity against human MDA-MB-231 cells transfected with MDM2 siRNA assessed as cell growth inhibition after 4 days by WST-8 assay; assay type: functional, cell-based; details: MDA-MB-231, 96 h
# Procedure, shortened: (§2)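 MDA-MB-231 or MDA-MB-468 cells transfected for 2 days using Lipofectamine RNAiMAX with MDM2 siRNA, one of two CRBN siRNAs, or non-targeting control siRNA. Compound then added and growth read by WST-8 at 450 nm.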
# MDA-MB-231 [4] = assay: Antiproliferative activity against human MDA-MB-231 cells harboring mutant p53 assessed as cell growth inhibition without interaction with cereblon after 4 days by WST-8 assay; assay type: functional, cell-based; details: MDA-MB-231, 96 h
# MDA-MB-231 [5] = assay: Antiproliferative activity against human MDA-MB-231 cells transfected with CRBN siRNA LQ-021086-10-0002 assessed as cell growth inhibition after 4 days by WST-8 assay; assay type: functional, cell-based; details: MDA-MB-231, 72 h, in the assay text read “after 3 days” for “after 4 days”; procedure, shortened: as §2
# MDA-MB-231 [6] = assay: Antiproliferative activity against human MDA-MB-231 cells assessed as cell growth inhibition after 4 days in presence of control siRNA for 3 days followed by compound treatment by WST-8 assay; assay type: functional, cell-based
# [7] = target: T2, Protein cereblon/Eukaryotic peptide chain release factor GTP-binding subunit ERF3A/DNA damage-binding protein 1/Cullin-4A (Homo sapiens) (UniProt Q96SW2+Q16531+Q13619+P15170); assay: Protac activity at GSPT1/CUL4/DDB1/CRBN in human RS4:11 cells expressing wild type p53 assessed as decrease in GSPT1 protein level measured upto 24 hrs by Western blot analysis; assay type: cell-based
# T2 sequence (P15170 whole entry, looked up): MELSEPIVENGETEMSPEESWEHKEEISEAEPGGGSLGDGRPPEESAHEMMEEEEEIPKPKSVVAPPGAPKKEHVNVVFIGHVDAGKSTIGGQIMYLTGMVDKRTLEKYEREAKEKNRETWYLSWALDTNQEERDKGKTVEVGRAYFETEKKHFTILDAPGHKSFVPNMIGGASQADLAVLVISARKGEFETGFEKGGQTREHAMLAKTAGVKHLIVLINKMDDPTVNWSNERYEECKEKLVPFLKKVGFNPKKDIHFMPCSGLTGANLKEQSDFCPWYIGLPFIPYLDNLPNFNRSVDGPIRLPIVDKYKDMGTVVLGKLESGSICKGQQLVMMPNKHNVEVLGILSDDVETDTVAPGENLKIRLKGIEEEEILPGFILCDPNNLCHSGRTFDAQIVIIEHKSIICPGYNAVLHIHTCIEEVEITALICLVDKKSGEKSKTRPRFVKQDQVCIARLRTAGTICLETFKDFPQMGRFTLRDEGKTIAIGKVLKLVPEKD
# T2 sequence (Q13619 whole entry, looked up): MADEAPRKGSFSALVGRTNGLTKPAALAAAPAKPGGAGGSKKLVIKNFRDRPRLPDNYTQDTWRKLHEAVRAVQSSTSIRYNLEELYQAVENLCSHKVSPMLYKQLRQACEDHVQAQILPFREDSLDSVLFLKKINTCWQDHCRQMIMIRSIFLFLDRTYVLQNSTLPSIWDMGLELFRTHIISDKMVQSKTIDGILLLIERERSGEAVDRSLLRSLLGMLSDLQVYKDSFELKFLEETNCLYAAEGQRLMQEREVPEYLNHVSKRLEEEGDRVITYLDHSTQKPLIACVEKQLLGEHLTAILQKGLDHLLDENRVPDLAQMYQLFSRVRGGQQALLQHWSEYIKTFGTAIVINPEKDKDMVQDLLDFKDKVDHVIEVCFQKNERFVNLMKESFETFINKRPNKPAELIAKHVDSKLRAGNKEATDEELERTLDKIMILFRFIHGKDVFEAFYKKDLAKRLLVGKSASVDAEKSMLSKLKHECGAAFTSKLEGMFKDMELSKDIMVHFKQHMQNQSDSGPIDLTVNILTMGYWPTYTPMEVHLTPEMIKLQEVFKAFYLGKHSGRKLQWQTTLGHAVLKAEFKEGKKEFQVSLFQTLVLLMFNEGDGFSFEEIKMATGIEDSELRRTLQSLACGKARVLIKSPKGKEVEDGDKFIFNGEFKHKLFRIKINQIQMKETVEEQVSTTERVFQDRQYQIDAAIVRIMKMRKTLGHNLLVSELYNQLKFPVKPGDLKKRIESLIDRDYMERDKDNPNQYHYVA
# T2 sequence (Q16531 whole entry, looked up): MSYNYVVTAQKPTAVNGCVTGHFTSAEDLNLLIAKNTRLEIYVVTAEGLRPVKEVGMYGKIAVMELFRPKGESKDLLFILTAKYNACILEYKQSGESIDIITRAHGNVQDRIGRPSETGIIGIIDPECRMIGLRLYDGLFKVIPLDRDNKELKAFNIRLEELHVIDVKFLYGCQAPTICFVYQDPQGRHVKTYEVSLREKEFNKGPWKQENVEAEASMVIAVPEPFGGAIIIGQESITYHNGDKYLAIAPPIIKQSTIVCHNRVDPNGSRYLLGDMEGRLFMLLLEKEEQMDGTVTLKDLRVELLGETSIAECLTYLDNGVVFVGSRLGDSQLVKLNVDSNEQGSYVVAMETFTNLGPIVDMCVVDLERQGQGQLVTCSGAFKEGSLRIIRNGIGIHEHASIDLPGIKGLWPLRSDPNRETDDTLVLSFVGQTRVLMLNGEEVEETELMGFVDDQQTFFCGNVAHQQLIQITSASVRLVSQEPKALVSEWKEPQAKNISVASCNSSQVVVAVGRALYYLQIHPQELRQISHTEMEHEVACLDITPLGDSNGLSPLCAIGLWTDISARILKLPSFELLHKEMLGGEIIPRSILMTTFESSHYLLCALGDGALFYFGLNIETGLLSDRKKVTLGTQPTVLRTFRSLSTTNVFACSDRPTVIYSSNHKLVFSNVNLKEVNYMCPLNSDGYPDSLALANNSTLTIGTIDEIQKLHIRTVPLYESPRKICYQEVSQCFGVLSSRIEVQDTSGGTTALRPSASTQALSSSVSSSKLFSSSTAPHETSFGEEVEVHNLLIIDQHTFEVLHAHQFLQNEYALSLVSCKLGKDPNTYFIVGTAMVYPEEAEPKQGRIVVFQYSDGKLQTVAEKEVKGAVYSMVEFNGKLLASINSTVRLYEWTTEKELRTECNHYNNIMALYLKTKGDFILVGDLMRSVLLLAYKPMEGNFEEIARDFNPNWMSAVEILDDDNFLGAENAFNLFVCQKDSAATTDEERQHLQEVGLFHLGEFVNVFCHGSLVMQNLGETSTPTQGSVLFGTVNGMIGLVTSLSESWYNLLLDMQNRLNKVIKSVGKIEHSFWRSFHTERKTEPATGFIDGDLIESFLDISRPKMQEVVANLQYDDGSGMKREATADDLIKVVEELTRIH
# T2 sequence (Q96SW2 whole entry, looked up): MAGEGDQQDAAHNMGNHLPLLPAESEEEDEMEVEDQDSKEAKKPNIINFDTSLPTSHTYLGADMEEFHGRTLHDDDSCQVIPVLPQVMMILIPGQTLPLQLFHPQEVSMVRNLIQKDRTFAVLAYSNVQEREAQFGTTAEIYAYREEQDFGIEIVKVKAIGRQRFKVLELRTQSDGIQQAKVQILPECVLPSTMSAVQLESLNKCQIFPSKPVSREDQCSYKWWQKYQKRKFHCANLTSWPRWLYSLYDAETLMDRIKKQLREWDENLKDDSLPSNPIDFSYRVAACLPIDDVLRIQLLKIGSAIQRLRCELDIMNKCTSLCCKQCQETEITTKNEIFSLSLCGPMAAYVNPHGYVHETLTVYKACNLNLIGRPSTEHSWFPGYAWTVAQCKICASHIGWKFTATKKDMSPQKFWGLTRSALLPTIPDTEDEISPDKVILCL
# Procedure, shortened: (§3)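 RS4;11 (wild-type p53) or RS4;11/IRMI-2 (MDM2 inhibitor-resistant derivative, mutant p53) cells kept in RPMI 1640 with 10% FBS at 37 °C, 5% CO₂. 2×10^6 cells/well treated at the indicated concentrations and times, then lysed in ice-cold lysis buffer with protease inhibitor. GSPT1 detected by Western blot with a specific antibody.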
# [8] = target: T2, Protein cereblon/Eukaryotic peptide chain release factor GTP-binding subunit ERF3A/DNA damage-binding protein 1/Cullin-4A (Homo sapiens); assay: Protac activity at GSPT1/CUL4/DDB1/CRBN in human RS4:11 cells expressing wild type p53 assessed as decrease in GSPT1 protein level at 10 nM by Western blot analysis; assay type: cell-based; details: TDE = time-dependent effect; procedure, shortened: as §3
# [9] = target: T2, Protein cereblon/Eukaryotic peptide chain release factor GTP-binding subunit ERF3A/DNA damage-binding protein 1/Cullin-4A (Homo sapiens); assay: Protac activity at GSPT1/CUL4/DDB1/CRBN in human RS4:11/IRMI-2 cells harboring p53 hotspot mutation Y236H/R249G assessed as effect on GSPT1 mRNA level after 3 hrs by qRT-PCR analysis; assay type: cell-based
# [10] = target: T2, Protein cereblon/Eukaryotic peptide chain release factor GTP-binding subunit ERF3A/DNA damage-binding protein 1/Cullin-4A (Homo sapiens); assay: Protac activity at GSPT1/CUL4/DDB1/CRBN in human RS4:11 cells expressing wild type p53 assessed as decrease in GSPT1 protein level after 2 hrs by Western blot analysis; assay type: cell-based; procedure, shortened: as §3
# [11] = target: T2, Protein cereblon/Eukaryotic peptide chain release factor GTP-binding subunit ERF3A/DNA damage-binding protein 1/Cullin-4A (Homo sapiens); assay: Protac activity at GSPT1/CUL4/DDB1/CRBN in human RS4:11/IRMI-2 cells harboring p53 hotspot mutation Y236H/R249G assessed as decrease in GSPT1 protein level after 2 hrs by Western blot analysis; assay type: cell-based; procedure, shortened: as §3
# [12] = target: Protein cereblon/Eukaryotic peptide chain release factor GTP-binding subunit ERF3A (Homo sapiens) (UniProt Q96SW2+P15170); assay: Inhibition of cereblon binding with GSPT1 in human MDA-MB-231 cells assessed as decrease in GSPT1 degradation at 0.1 uM after 2 hrs in presence of 30 uM lenalidomide by Western blot analysis; assay type: cell-based
# Protein cereblon/Eukaryotic peptide chain release factor GTP-binding subunit ERF3A (Homo sapiens), sequence (P15170 whole entry, looked up): as the sequence (P15170 whole entry, looked up) above
# Protein cereblon/Eukaryotic peptide chain release factor GTP-binding subunit ERF3A (Homo sapiens), sequence (Q96SW2 whole entry, looked up): as the sequence (Q96SW2 whole entry, looked up) above
# Procedure, shortened: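 MDA-MB-231 or MDA-MB-468 cells were treated 2 h with or without 30 μM lenalidomide to block cereblon binding. GSPT1 protein level was then assessed by Western blotting.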
# [13] = target: T3, Eukaryotic peptide chain release factor GTP-binding subunit ERF3A (Homo sapiens, UniProt P15170); assay: Induction of GSPT1 degradation in human MDA-MB-231 cells transfected with CRBN siRNA LQ-021086-10-0002 assessed as decrease in GSPT1 protein level at 0.1 uM after 2 to 24 hrs by Western blot analysis; assay type: cell-based
# T3 sequence (P15170 whole entry): as the sequence (P15170 whole entry, looked up) above
# Procedure, shortened: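 MDA-MB-231 cells transfected with CRBN or non-targeting siRNA, then exposed to 0.1 μM compound for 2 h or 24 h. Lysed in ice-cold lysis buffer with protease inhibitor; GSPT1 and cereblon probed by Western blot.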
# [14] = target: T3, Eukaryotic peptide chain release factor GTP-binding subunit ERF3A; assay: Induction of GSPT1 degradation in human MDA-MB-231 cells transfected with CRBN siRNA LQ-021086-11-0002 assessed as decrease in GSPT1 protein level at 0.1 uM after 2 to 24 hrs by Western blot analysis; assay type: cell-based
# Procedure, shortened: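 MDA-MB-231 or MDA-MB-468 cells transfected 2 days with CRBN siRNA (Lipofectamine RNAiMAX; non-targeting siRNA as control), then exposed to 0.1 μM for 2 h or 24 h. Cell culture was RPMI 1640 with 10% FBS at 37 °C, 5% CO2. GSPT1 and cereblon protein were probed by Western blot.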
# [15] = target: T3, Eukaryotic peptide chain release factor GTP-binding subunit ERF3A; assay: Induction of GSPT1 degradation in human RS4:11 cells at 0.1 uM pretreated with proteasome inhibitor PR-171 followed by compound treatment after 2 hrs by Western blot analysis
smiles,measurement,setting,value
O=C1CCC(N2Cc3c(CCCCCNC(=O)[C@@H]4NC5(CCCCC5)[C@@]5(C(=O)Nc6cc(Cl)ccc65)[C@H]4c4cccc(Cl)c4F)cccc3C2=O)C(=O)N1 (some centres not stated),IC50,MOLM-13,24.6 nM
same,IC50,HL-60,8.3 nM
same,Activity,[1],inactive
same,Activity,[2],Active
same,IC50,MDA-MB-231 [3],19.3 nM
same,IC50,MDA-MB-231 [4],39.4 nM
same,IC50,MDA-MB-231 [5],> 3000 nM
same,IC50,MDA-MB-231 [6],30 nM
same,Activity,[7],Dose-dependent effect
same,Activity,[8],Tde
same,Activity,[9],inactive
same,Activity,[10],Active
same,Activity,[11],Active
same,inhibition,[12],Active
same,Activity,[13],inactive
same,Activity,[14],inactive
same,Activity,[15],inactive
